How the values were obtained:
A549 [1] = assay: (§1) Cytotoxicity potentiation of Topotecan in human lung carcinoma A549 cells by the compound as potentiation factor at 50% growth inhibition; assay type: functional
Summary of the method: (§2)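 Cells were seeded 16–24 h before treatment, then exposed continuously for 5 days to increasing concentrations of temozolomide or topotecan, with or without 0.4 μM PARP-1 inhibitor. Final DMSO was 1%. Relative cell number was measured by SRB assay. Growth IC50 values came from point-to-point analysis of growth curves. PF50 = IC50 of cytotoxic agent alone / IC50 with inhibitor. Data are mean ± SEM of three independent experiments.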

[2] = target: T1, Poly [ADP-ribose] polymerase 1 (Homo sapiens, UniProt P09874)
T1 sequence (P09874 whole entry): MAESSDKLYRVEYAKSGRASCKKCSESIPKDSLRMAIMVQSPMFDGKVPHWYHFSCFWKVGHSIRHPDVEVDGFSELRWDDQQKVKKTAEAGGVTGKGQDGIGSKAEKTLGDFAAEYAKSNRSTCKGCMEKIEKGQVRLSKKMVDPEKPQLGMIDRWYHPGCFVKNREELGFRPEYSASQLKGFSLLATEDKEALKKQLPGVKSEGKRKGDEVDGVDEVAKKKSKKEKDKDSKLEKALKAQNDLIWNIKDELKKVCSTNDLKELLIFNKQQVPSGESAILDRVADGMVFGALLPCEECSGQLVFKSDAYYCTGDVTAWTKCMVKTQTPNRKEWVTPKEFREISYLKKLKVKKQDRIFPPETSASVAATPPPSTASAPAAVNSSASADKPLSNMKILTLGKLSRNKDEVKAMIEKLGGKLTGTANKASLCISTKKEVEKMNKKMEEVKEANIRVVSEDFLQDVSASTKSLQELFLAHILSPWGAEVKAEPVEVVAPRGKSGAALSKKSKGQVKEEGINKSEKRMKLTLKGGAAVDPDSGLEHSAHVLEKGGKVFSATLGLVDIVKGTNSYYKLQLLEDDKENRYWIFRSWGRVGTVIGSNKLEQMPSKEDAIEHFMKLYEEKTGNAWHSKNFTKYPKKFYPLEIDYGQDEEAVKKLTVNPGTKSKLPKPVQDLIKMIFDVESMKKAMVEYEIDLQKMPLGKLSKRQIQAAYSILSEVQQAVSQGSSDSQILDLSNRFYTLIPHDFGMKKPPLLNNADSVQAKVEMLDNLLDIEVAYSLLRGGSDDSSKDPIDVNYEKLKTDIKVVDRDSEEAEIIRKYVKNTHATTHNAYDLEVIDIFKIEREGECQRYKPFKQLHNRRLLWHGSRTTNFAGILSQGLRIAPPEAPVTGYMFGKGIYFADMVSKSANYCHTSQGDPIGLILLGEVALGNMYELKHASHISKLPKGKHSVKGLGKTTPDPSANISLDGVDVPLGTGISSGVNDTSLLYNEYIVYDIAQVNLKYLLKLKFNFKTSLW

LoVo [3] = assay: Cytotoxic potentiation of Topotecan (TP) by the compound in (human colorectal cancer LoVo cell line; assay type: functional, cell-based; summary of the method: as §2
A549 [4] = assay: Cytotoxic potentiation of Topotecan (TP) by the compound in human lung carcinoma A549 cell line; assay type: functional, cell-based; summary of the method: as §2
LoVo [5] = assay: Cytotoxic potentiation of Tomozolomide (TM) by the compound in human colorectal carcinoma LoVo cell line; assay type: functional, cell-based; summary of the method: as §2
LoVo [6] = assay: Cytotoxic potentiation of Topotecan (TP) by the compound in human colorectal carcinoma LoVo cell line; assay type: functional, cell-based; summary of the method: as §2
SW-620 [7] = assay: Cytotoxic potentiation of Topotecan (TP) by the compound in human colon carcinoma SW620 cell line; assay type: functional, cell-based; summary of the method: as §2
SW-620 [8] = assay: Cytotoxicity potentiation of Topotecan in human lung carcinoma SW620 cell line by the compound as potentiation factor at 50% growth inhibition; assay type: functional; details: in the assay text read “human colon carcinoma” for “human lung carcinoma”; summary of the method: as §2
A549 [9] = assay: as §1; assay type: functional; summary of the method: as §2; remark: listed apart in the source
[10] = target: T1, Poly [ADP-ribose] polymerase 1; remark: listed apart in the source

Ki [2] [nM] | SMILES | PF50 (A549 [1]) | other results
 | O=C1NCCc2c(-c3ccc(F)cc3)[nH]c3cccc1c23 | 2.3 | 
6 | O=C1NCCc2c(-c3cccc(C(F)(F)F)c3)[nH]c3cccc1c23 |  | 
 | CN1CCc2c(-c3ccccc3)n(C)c3cccc(c23)C1=O | 1.2 | 
6 | COc1ccc(-c2[nH]c3cccc4c3c2CCNC4=O)cc1 |  | 
 | Cn1c(-c2ccccc2)c2c3c(cccc31)C(=O)NCC2 | 1.7 | 
8 | CN(C)Cc1cccc(-c2[nH]c3cccc4c3c2CCNC4=O)c1 | 2.1 | 
< 5 | CN(C)Cc1cccc(-c2[nH]c3cccc4c3c2CNC4=O)c1 |  | 
 | O=C1NCCc2c(-c3ccccc3)[nH]c3cccc1c23 | 1.8 | 
 | O=C1NCCc2c[nH]c3cccc1c23 | 1.1 | 
7 | Nc1cccc(-c2[nH]c3cccc4c3c2CCNC4=O)c1 |  | 
 | CN(C)Cc1ccc(-c2[nH]c3cccc4c3c2CCNC4=O)cc1 | 2.4 | 
 | CN(C)Cc1ccc(-c2[nH]c3cccc4c3c2CNC4=O)cc1 | 2.2 | 
11 | N#Cc1[nH]c2cccc3c2c1CCNC3=O |  | 
23 | O=C1NCCc2c(C(c3ccccc3)c3ccccc3)[nH]c3cccc1c23 |  | 
370 | O=C1NCCc2c(O)[nH]c3cccc1c23 |  | 
< 5 | O=C1NCc2c(-c3ccccc3)[nH]c3cccc1c23 |  | 
 | Cn1nnc2c(C(N)=O)ncn2c1=O [TEMOZOLOMIDE] |  | IC50 (LoVo [3]; in the assay text read “Temozolomide (TM)” for “Topotecan (TP)”): 595000 nM
 | O=C1NCCc2c(-c3ccc(Cn4cccc4)cc3)[nH]c3cccc1c23 | 2 | IC50 (A549 [4]): 12 nM; IC50 (LoVo [5]): 76000 nM; IC50 (LoVo [6]): 6.5 nM; IC50 (SW-620 [7]): 1.8 nM; PF50 (SW-620 [8]): 1.8; PF50 (A549 [9]): 2; Ki [10]: 6 nM
 | CC[C@@]1(O)C(=O)OCc2c1cc1n(c2=O)Cc2cc3c(CN(C)C)c(O)ccc3nc2-1 [TOPOTECAN] |  | IC50 (A549 [4]): 24 nM; IC50 (LoVo [3]): 11.6 nM; IC50 (SW-620 [7]): 3.2 nM
8 | O=C1NCCc2c(-c3ccc[nH]3)[nH]c3cccc1c23 |  | 

SMILES | Ki [2] [nM] | PF50 (A549 [1]) | other results
COc1[nH]c2cccc3c2c1CCNC3=O | 10 |  | 

Reference: ChEMBL document CHEMBL1136008, “Novel tricyclic poly(ADP-ribose) polymerase-1 inhibitors with potent anticancer chemopotentiating activity: design, synthesis, and X-ray cocrystal structure” (J Med Chem, 2002)
